Experiments:
COS-7 = assay: Percentage block at hERG Voltage-gated potassium channel (subunit Kv11.1) expressed in COS7 cells by electrophysiological whole cell assay (300 nM); type: cell-based; settings: Homo sapiens
[1] = Inhibition of […] binding to recombinant human chimeric NPY5/NPY1 receptor expressed in Sf9 cells
How it was run: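 Membranes from Sf9 cells expressing the human chimeric NPY5/NPY1 receptor, in 50 mM Tris-HCl pH 7.4 with 5 mM KCl, 120 mM NaCl, 2 mM CaCl2, 1 mM MgCl2 and 0.1% BSA. Membranes (5–50 µg) competed against 0.050 nM porcine [125I]PYY for 2 h at room temperature. Nonspecific binding was defined with 1 µM human NPY. Filtration and gamma counting followed; Ki came from a Hill fit; mean of n = 2-3 ± SEM.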

[2] = Volume of distribution at steady state; type: ADME, organism-based; settings: in vivo; read-out: Vss
How it was run: (§1)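 Sprague–Dawley rats received a single 3 mg/kg iv catheter dose in 50% PEG/water (n = 2). Blood was sampled at predose and from 5 min to 24 h. Heparinized plasma was precipitated with acetonitrile and analyzed by LC.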

[3] = Oral half life of the compound; type: ADME, organism-based; settings: in vivo
How it was run: (§2)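 Sprague–Dawley rats received a single 20 mg/kg oral gavage dose in 20% vitamin E/water (n = 3). Blood was sampled from predose to 24 h. Heparinized plasma was precipitated with acetonitrile and analyzed by LC. Bioavailability was set against a 3 mg/kg iv dose (n = 2).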

[4] = Maximum plasma concentration after oral dosing in rat; type: ADME, organism-based; set-up: route oral; how it was run: as §2
[5] = Plasma clearance of the compound; type: ADME, organism-based; how it was run: as §1
Rattus norvegicus = assay: Oral bioavailability after peroral administration in rats; type: organism-based; how it was run: as §2

Compound	Ki [1] [nM]	further results
CN(C[C@H]1CC[C@H](c2nc(-c3cccc(C(F)(F)F)c3)c[nH]2)CC1)S(=O)(=O)c1ccccc1	1.3	inhibition (COS-7): 85%
CC(C)(CO)NC(=O)[C@H]1CC[C@H](c2nc(-c3cccc(C(F)(F)F)c3)c[nH]2)CC1	2.8	Vd [2]: 6 L/kg; half-life [3]: 780 min; Cmax [4]: 714 ng/mL; clearance [5]: 50 mL/min/kg; bioavailability (Rattus norvegicus): 36%
O=C(NCCO)[C@H]1CC[C@H](c2nc(-c3cccc(C(F)(F)F)c3)c[nH]2)CC1	11	–
NCCNC(=O)[C@H]1CC[C@H](c2nc(-c3cccc(C(F)(F)F)c3)c[nH]2)CC1	915	–
CC(=O)NNC(=O)[C@H]1CC[C@H](c2nc(-c3cccc(C(F)(F)F)c3)c[nH]2)CC1	1.4	–
O=C(NCCCO)[C@H]1CC[C@H](c2nc(-c3cccc(C(F)(F)F)c3)c[nH]2)CC1	185	–
O=S(=O)(NC[C@H]1CC[C@H](c2nc(-c3cccc(C(F)(F)F)c3)c[nH]2)CC1)c1ccccc1	0.2	inhibition (COS-7): 87%
C[C@H](O)CNC(=O)[C@H]1CC[C@H](c2nc(-c3cccc(C(F)(F)F)c3)c[nH]2)CC1	31	–
CC(=O)CNC(=O)[C@H]1CC[C@H](c2nc(-c3cccc(Br)c3)c[nH]2)CC1	10	–
C[C@@H](O)CNC(=O)[C@H]1CC[C@H](c2nc(-c3cccc(C(F)(F)F)c3)c[nH]2)CC1	8	–
COCCNC(=O)[C@H]1CC[C@H](c2nc(-c3cccc(C(F)(F)F)c3)c[nH]2)CC1	99	–
FC(F)(F)c1cccc(-c2c[nH]c(C3CCCCC3)n2)c1	6	–
O=C(NS(=O)(=O)c1ccccc1)[C@H]1CC[C@H](c2nc(-c3cccc(C(F)(F)F)c3)c[nH]2)CC1	31	–
FC(F)(F)c1cccc(-c2c[nH]c(-c3ccccc3)n2)c1	2.5	–
